Converted amounts (≈) assume the structure as drawn. The source made the active and inactive calls. The calls are words filed in the database; no cut-off is given here.
Assays:
Type in all cases: functional
[1] = system: Mycobacterium tuberculosis; test: Antimycobacterial activity against Mycobacterium tuberculosis H37Rv after 45 days
Outline: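 Canetti proportion method. Compound in DMSO is added to Löwenstein–Jensen egg medium before coagulation (30 min, 85 °C), tested at three levels plus a lower one where needed. Tubes are inoculated with H37Rv at 10⁵ cells/ml and incubated 45 days at 37 °C. Colony counts versus drug-free control give percentage inhibition.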

Bacillus subtilis = test: Antibacterial activity against Bacillus subtilis ATCC 6633 at 50 mg/ml after 24 hrs by agar diffusion test; details: for zone of inhibition at 50000 µg/mL: ATCC 6633, 24 h, read-out: DIZ
Outline: (§1)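 Agar diffusion: wells in agar filled with […] DMSO solution of compound at various concentrations; diameter of clear zone around application point measured. Bacteria grown 24 h at 37 °C on nutrient agar. Compounds first screened at 50 mg/ml; those active then tested at lower concentrations. Bracketed value = lowest concentration (mg/ml) giving zone >11 mm, reported only if activity retained at ≤1.25 mg/ml.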

Bacillus = test: Antibacterial activity against Bacillus idosus B 241 at 50 mg/ml after 24 hrs by agar diffusion test; details: for zone of inhibition at 50000 µg/mL: B 241, 24 h, read-out: DIZ; outline: as §1
Priestia megaterium = test: Antibacterial activity against Bacillus megaterium NRRL 1353895 at 50 mg/ml after 24 hrs by agar diffusion test; details: for zone of inhibition at 50000 µg/mL: NRRL 1353895, 24 h, read-out: DIZ; outline: as §1
Bacillus mycoides = test: Antibacterial activity against Bacillus mycoides DSMZ 274 at 50 mg/ml after 24 hrs by agar diffusion test; details: for zone of inhibition at 50000 µg/mL: DSMZ 274, 24 h, read-out: DIZ; outline: as §1
Bacillus cereus = test: Antibacterial activity against Bacillus cereus ATCC 11778 at 50 mg/ml after 24 hrs by agar diffusion test; details: for zone of inhibition at 50000 µg/mL: ATCC 11778, 24 h, read-out: DIZ; outline: as §1
Acinetobacter johnsonii = test: Antibacterial activity against Acinetobacter johnsonii ATCC 17909 at 50 mg/ml after 24 hrs by agar diffusion test; details: for zone of inhibition at 50000 µg/mL: ATCC 17909, 24 h, read-out: DIZ; outline: as §1
Staphylococcus aureus = test: Antibacterial activity against Staphylococcus aureus NRRL B 313 at 50 mg/ml after 24 hrs by agar diffusion test; details: for zone of inhibition at 50000 µg/mL: NRRL B 313, 24 h, read-out: DIZ
Outline: (§2)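 Agar diffusion: bacteria grown 24 h at 37 °C on nutrient agar. Wells in the agar are filled with […] of compound solution in DMSO at various concentrations. The diameter of the clear zone around the application point is measured. Bracketed values give the lowest concentration (mg/ml) that produces a zone >11 mm. A first screen is run at 50 mg/ml.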

Micrococcus luteus [2] = test: Antibacterial activity against Sarcina lutea ATCC 9341 at 50 mg/ml after 24 hrs by agar diffusion test; details: for zone of inhibition at 50000 µg/mL: ATCC 9341, 24 h, read-out: DIZ; outline: as §2
Micrococcus luteus [3] = test: Antibacterial activity against Micrococcus luteus ATCC 9631 at 50 mg/ml after 24 hrs by agar diffusion test; details: for zone of inhibition at 50000 µg/mL: ATCC 9631, 24 h, read-out: DIZ; outline: as §1
Escherichia coli = test: Antibacterial activity against Escherichia coli ATCC 8739 at 50 mg/ml after 24 hrs by agar diffusion test; details: for zone of inhibition at 50000 µg/mL: ATCC 8739, 24 h, read-out: DIZ; outline: as §1
Candida tropicalis = test: Antifungal activity against Candida tropicalis ATCC 20336 at 50 mg/ml after 72 hrs by agar diffusion test; details: for zone of inhibition at 50000 µg/mL: ATCC 20336, 72 h, read-out: DIZ
Outline: (§3)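 Agar diffusion: yeasts grown on yeast peptone dextrose agar and fungi on potato dextrose agar. Wells are filled with […] of compound solution in DMSO at various concentrations, and the clear-zone diameter is measured. Bracketed values give the lowest concentration (mg/ml) that produces a zone >11 mm. A first screen is run at 50 mg/ml.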

Saccharomyces cerevisiae = test: Antifungal activity against Saccharomyces cerevisiae ATCC 9763 at 50 mg/ml after 72 hrs by agar diffusion test; details: for zone of inhibition at 50000 µg/mL: ATCC 9763, 72 h, read-out: DIZ; outline: as §3
Penicillium chrysogenum = test: Antifungal activity against Penicillium chrysogenum CECT 2802 at 50 mg/ml after 72 hrs by agar diffusion test; details: for zone of inhibition at 50000 µg/mL: CECT 2802, 72 h, read-out: DIZ; outline: as §3

SMILES | MIC [1] [µM] | diameter of the inhibition zone (DIZ) (Bacillus subtilis) | diameter of the inhibition zone (DIZ) (Bacillus) | diameter of the inhibition zone (DIZ) (Priestia megaterium) | diameter of the inhibition zone (DIZ) (Bacillus mycoides) | diameter of the inhibition zone (DIZ) (Bacillus cereus) | diameter of the inhibition zone (DIZ) (Acinetobacter johnsonii) | diameter of the inhibition zone (DIZ) (Staphylococcus aureus) | diameter of the inhibition zone (DIZ) (Micrococcus luteus [2]) | diameter of the inhibition zone (DIZ) (Micrococcus luteus [3]) | diameter of the inhibition zone (DIZ) (Escherichia coli) | diameter of the inhibition zone (DIZ) (Candida tropicalis) | diameter of the inhibition zone (DIZ) (Saccharomyces cerevisiae) | diameter of the inhibition zone (DIZ) (Penicillium chrysogenum) | zone of inhibition at 50000 µg/mL (Bacillus subtilis) [mm] | zone of inhibition at 50000 µg/mL (Bacillus) [mm] | zone of inhibition at 50000 µg/mL (Priestia megaterium) [mm] | zone of inhibition at 50000 µg/mL (Bacillus mycoides) [mm] | zone of inhibition at 50000 µg/mL (Bacillus cereus) [mm] | zone of inhibition at 50000 µg/mL (Acinetobacter johnsonii) [mm] | other results
CC[C@H](CO)NC(=O)c1ccncc1 | > 25.7 | inactive | inactive | inactive | inactive | inactive | inactive | inactive | inactive | inactive | inactive | inactive | inactive | inactive |  |  |  |  |  |  | 
CC[C@H](CO)NCc1ccc2ccc3cccc4ccc1c2c34 | 16.5 (≈ 5 µg/mL) |  |  |  |  |  |  |  |  |  | inactive |  |  |  | 14 | 30 | 13 | 15 | 14 | 14 | zone of inhibition at 50000 µg/mL (Staphylococcus aureus): 13 mm; zone of inhibition at 50000 µg/mL (Micrococcus luteus [2]): 13 mm; zone of inhibition at 50000 µg/mL (Micrococcus luteus [3]): 14 mm; zone of inhibition at 50000 µg/mL (Candida tropicalis): 40 mm; zone of inhibition at 50000 µg/mL (Saccharomyces cerevisiae): 35 mm; zone of inhibition at 50000 µg/mL (Penicillium chrysogenum): 14 mm
CC[C@H](CO)NC(c1ccccc1)(c1ccccc1)c1ccccc1 | > 15.1 |  | inactive | inactive | inactive | inactive | inactive | inactive | inactive | inactive | inactive | inactive | inactive | inactive | 12 |  |  |  |  |  | 
CC[C@H](CO)N1C(=O)C=C(C)C1=O | 27.3 (≈ 5 µg/mL) |  |  |  |  |  |  |  |  |  |  |  |  |  | 21 | 23 | 20 | 24 | 28 | 21 | zone of inhibition at 50000 µg/mL (Staphylococcus aureus): 20 mm; zone of inhibition at 50000 µg/mL (Micrococcus luteus [2]): 21 mm; zone of inhibition at 50000 µg/mL (Micrococcus luteus [3]): 22 mm; zone of inhibition at 50000 µg/mL (Escherichia coli): 32 mm; zone of inhibition at 50000 µg/mL (Candida tropicalis): 20 mm; zone of inhibition at 50000 µg/mL (Saccharomyces cerevisiae): 21 mm; zone of inhibition at 50000 µg/mL (Penicillium chrysogenum): 25 mm
CC[C@H](CO)NCc1ccc(CN[C@H](CC)CO)cc1 | 17.8 (≈ 5 µg/mL) |  | inactive | inactive | inactive | inactive | inactive | inactive | inactive | inactive | inactive | inactive | inactive | inactive | 10 |  |  |  |  |  | 
CC[C@H](CO)n1cnc2ccccc2c1=O | 22.9 (≈ 5 µg/mL) | inactive |  | inactive | inactive | inactive |  | inactive | inactive | inactive | inactive | inactive | inactive | inactive |  | 14 |  |  |  | 14 | 
CC[C@H](CO)/N=C1\C[C@H]2CC[C@]1(C)C2(C)C | > 22.4 | inactive | inactive |  |  | inactive | inactive | inactive | inactive | inactive | inactive | inactive | inactive | inactive |  |  | 10 | 11 |  |  | 
CC[C@H](CO)N1C(=O)CCC1=O | > 29.2 | inactive | inactive | inactive | inactive | inactive | inactive | inactive | inactive | inactive | inactive | inactive | inactive | inactive |  |  |  |  |  |  | 
CC[C@H](CO)NCc1ccc(-n2ccnc2)cc1 | 20.4 (≈ 5 µg/mL) |  |  | inactive |  |  |  |  |  |  | inactive | inactive | inactive |  | 12 | 16 |  | 18 | 13 | 18 | zone of inhibition at 50000 µg/mL (Staphylococcus aureus): 16 mm; zone of inhibition at 50000 µg/mL (Micrococcus luteus [2]): 18 mm; zone of inhibition at 50000 µg/mL (Micrococcus luteus [3]): 16 mm; zone of inhibition at 50000 µg/mL (Penicillium chrysogenum): 12 mm
CC[C@@H]1COc2cc3ccccc3c(=O)n21 | 23.2 (≈ 5 µg/mL) | inactive |  |  |  |  |  |  |  |  |  |  |  |  |  | 15 | 13 | 15 | 18 | 10 | zone of inhibition at 50000 µg/mL (Staphylococcus aureus): 12 mm; zone of inhibition at 50000 µg/mL (Micrococcus luteus [2]): 13 mm; zone of inhibition at 50000 µg/mL (Micrococcus luteus [3]): 15 mm; zone of inhibition at 50000 µg/mL (Escherichia coli): 0 mm; zone of inhibition at 50000 µg/mL (Candida tropicalis): 20 mm; zone of inhibition at 50000 µg/mL (Saccharomyces cerevisiae): 11 mm; zone of inhibition at 50000 µg/mL (Penicillium chrysogenum): 35 mm
CC[C@H](CO)NCc1ccc(-c2ccccc2)cc1 | > 19.6 |  |  |  |  |  |  |  |  |  |  |  |  |  | 18 | 18 | 19 | 18 | 15 | 20 | zone of inhibition at 50000 µg/mL (Staphylococcus aureus): 20 mm; zone of inhibition at 50000 µg/mL (Micrococcus luteus [2]): 17 mm; zone of inhibition at 50000 µg/mL (Micrococcus luteus [3]): 17 mm; zone of inhibition at 50000 µg/mL (Escherichia coli): 28 mm; zone of inhibition at 50000 µg/mL (Candida tropicalis): 18 mm; zone of inhibition at 50000 µg/mL (Saccharomyces cerevisiae): 18 mm; zone of inhibition at 50000 µg/mL (Penicillium chrysogenum): 40 mm
CC[C@H](CO)NC(=O)c1ccc2ccccc2c1 | > 20.6 | inactive | inactive | inactive | inactive | inactive | inactive | inactive | inactive | inactive | inactive | inactive | inactive | inactive |  |  |  |  |  |  | 

— ChEMBL document CHEMBL1932986, “Synthesis and in vitro antimycobacterial activity of compounds derived from (R)- and (S)-2-amino-1-butanol - The crucial role of the configuration” (Eur J Med Chem, 2012)
